# Source: ChEMBL document CHEMBL4257478, “Design, synthesis and evaluation of (R)-3-(7-(methyl(7H-pyrrolo[2,3-d]pyrimidin-4-yl)amino)-5-azaspiro[2.4]heptan-5-yl)-3-oxopropanenitrile as a JAK1-selective inhibitor” (Medchemcomm, 2018)
# Assays:
# [1] = target: T1, Tyrosine-protein kinase JAK1 (Homo sapiens, UniProt P23458); assay: Inhibition of human JAK1 at 1 uM using GEEPLYWSFPAKKK as substrate after 40 mins in presence of [gamma-33P-ATP] by scintillation counting method relative to control
# [2] = target: T1, Tyrosine-protein kinase JAK1; assay: Inhibition of human JAK1 using GEEPLYWSFPAKKK as substrate after 40 mins in presence of [gamma-33P-ATP] by scintillation counting method
# [3] = target: Tyrosine-protein kinase JAK2 (Homo sapiens, UniProt O60674); assay: Inhibition of human JAK2 using KTFCGTPEYLAPEVRREPRILSEEEQEMFRDFDYIADWC as substrate after 40 mins in presence of [gamma-33P-ATP] by scintillation counting method
# Tyrosine-protein kinase JAK2, sequence (O60674 whole entry): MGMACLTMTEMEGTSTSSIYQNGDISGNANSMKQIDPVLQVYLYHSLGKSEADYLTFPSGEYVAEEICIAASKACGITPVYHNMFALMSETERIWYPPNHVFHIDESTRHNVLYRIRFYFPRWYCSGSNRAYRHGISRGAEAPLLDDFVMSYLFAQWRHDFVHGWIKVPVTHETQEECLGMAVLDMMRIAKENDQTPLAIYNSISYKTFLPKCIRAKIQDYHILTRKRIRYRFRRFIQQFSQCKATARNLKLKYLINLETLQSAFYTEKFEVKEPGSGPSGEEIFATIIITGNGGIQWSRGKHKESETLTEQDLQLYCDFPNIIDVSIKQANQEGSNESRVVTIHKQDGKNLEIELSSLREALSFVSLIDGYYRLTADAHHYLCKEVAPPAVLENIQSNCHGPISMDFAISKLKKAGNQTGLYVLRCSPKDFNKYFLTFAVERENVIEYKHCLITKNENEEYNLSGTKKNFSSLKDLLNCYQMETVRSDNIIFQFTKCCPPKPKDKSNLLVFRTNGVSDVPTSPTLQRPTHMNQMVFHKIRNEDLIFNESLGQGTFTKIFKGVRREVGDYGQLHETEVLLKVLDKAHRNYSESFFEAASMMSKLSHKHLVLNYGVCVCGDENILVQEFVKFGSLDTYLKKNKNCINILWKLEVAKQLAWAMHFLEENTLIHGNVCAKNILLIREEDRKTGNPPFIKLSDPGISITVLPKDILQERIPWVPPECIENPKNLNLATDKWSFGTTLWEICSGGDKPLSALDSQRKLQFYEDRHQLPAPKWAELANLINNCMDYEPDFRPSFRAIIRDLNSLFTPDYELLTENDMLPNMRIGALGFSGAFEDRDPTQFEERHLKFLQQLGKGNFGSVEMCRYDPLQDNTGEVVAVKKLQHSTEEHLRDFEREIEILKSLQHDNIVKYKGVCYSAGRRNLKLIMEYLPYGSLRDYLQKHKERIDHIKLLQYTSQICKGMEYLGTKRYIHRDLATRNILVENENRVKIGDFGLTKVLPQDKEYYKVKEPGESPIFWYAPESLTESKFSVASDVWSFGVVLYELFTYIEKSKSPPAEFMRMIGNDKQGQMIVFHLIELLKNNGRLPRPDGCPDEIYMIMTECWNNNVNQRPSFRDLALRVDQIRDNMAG
# Homo sapiens = species on record: Homo sapiens; assay: Selectivity index, ratio of IC50 for human JAK2 to IC50 for human JAK1
# Outline: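 Kinase activity assays run as a commercial service at Km ATP; IC50 values fitted from concentration-response data; ratio of JAK2 to JAK1 IC50.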
# T1 sequence (P23458 whole entry): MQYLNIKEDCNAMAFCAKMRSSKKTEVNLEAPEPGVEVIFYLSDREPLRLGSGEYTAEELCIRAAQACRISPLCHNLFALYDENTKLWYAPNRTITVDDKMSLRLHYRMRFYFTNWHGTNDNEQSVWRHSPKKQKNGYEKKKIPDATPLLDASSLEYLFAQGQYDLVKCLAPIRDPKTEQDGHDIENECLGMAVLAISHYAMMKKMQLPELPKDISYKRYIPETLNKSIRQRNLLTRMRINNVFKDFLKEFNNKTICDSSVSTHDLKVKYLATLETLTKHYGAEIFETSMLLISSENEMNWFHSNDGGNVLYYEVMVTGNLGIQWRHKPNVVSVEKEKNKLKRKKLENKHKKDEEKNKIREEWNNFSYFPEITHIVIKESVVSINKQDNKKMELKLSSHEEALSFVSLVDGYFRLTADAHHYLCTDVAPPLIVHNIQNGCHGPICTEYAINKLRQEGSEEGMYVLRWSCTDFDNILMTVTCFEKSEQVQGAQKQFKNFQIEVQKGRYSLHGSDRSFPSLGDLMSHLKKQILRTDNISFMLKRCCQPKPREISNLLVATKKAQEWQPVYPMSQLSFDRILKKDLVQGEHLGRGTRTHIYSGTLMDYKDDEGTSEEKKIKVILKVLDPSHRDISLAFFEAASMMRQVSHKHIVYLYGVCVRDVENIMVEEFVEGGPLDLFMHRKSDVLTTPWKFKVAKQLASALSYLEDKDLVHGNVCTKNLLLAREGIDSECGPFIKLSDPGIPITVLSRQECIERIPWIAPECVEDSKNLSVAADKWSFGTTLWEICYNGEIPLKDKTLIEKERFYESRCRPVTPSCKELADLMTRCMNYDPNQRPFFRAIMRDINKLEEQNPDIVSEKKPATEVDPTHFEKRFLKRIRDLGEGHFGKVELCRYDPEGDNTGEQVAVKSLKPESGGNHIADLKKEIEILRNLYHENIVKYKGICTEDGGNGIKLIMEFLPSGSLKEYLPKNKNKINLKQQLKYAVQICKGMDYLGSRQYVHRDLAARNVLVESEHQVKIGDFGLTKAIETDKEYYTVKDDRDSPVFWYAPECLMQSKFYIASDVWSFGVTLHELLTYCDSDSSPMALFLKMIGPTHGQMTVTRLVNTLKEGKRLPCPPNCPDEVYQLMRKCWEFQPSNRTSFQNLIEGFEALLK
inhibition [1] [%],IC50 [2] [nM],IC50 [3] [nM],Ratio IC50 (Homo sapiens),SMILES
95,–,–,–,CN(c1ncnc2[nH]ccc12)C1CN(C(=O)CC#N)CC12CC2 (racemic)
–,150,6300,42,CN(c1ncnc2[nH]ccc12)[C@H]1CN(C(=O)c2ccccc2)CC12CC2
–,75,2800,37,CCCCNC(=O)N1C[C@H](N(C)c2ncnc3[nH]ccc23)C2(CC2)C1
–,21,250,12,CN(c1ncnc2[nH]ccc12)[C@H]1CN(C(=O)CN=[N+]=[N-])CC12CC2
99,–,–,–,CN(c1ncnc2[nH]ccc12)[C@@H]1CCCN(C(=O)CC#N)C1
–,69,4400,64,CN(c1ncnc2[nH]ccc12)[C@H]1CN(C(=O)NC2CCCCC2)CC12CC2
–,140,6500,46,CN(c1ncnc2[nH]ccc12)[C@H]1CN(C(=O)c2ccncc2)CC12CC2
–,160,7800,49,CN(c1ncnc2[nH]ccc12)[C@H]1CN(C(=O)c2cccnc2)CC12CC2
–,180,2500,14,CC(=O)N1CCC(C(=O)N2C[C@H](N(C)c3ncnc4[nH]ccc34)C3(CC3)C2)CC1
–,170,1200,7.1,CN(c1ncnc2[nH]ccc12)[C@H]1CN(C(=O)C2CC2)CC12CC2
–,53,930,18,CN(c1ncnc2[nH]ccc12)[C@H]1CN(C(=O)c2ccco2)CC12CC2
–,670,13000,19,CNC(=O)CC(=O)N1C[C@H](N(C)c2ncnc3[nH]ccc23)C2(CC2)C1
–,34,1200,35,CC(C)COC(=O)N1C[C@H](N(C)c2ncnc3[nH]ccc23)C2(CC2)C1
–,520,16000,31,CC(=O)NCC(=O)N1C[C@H](N(C)c2ncnc3[nH]ccc23)C2(CC2)C1
–,20,130,6.5,CC(C)S(=O)(=O)N1C[C@H](N(C)c2ncnc3[nH]ccc23)C2(CC2)C1
30,–,–,–,N#CCC(=O)N1CCCC(COc2ncnc3[nH]ccc23)C1 (stereo not given)
–,170,2800,16,CC(C)C(=O)N1C[C@H](N(C)c2ncnc3[nH]ccc23)C2(CC2)C1
–,20,160,8,CN(c1ncnc2[nH]ccc12)[C@H]1CN(C(=S)CC#N)CC12CC2
49,–,–,–,CN(c1ncnc2[nH]ccc12)C1CCN(C(=O)CC#N)CC1
–,190,4500,24,CN(c1ncnc2[nH]ccc12)[C@H]1CN(C(=O)c2ccc(C#N)cc2)CC12CC2
35,–,–,–,N#CCC(=O)N1CCC(Oc2ncnc3[nH]ccc23)CC1
–,6.9,36,5.2,CCCS(=O)(=O)N1C[C@H](N(C)c2ncnc3[nH]ccc23)C2(CC2)C1
–,100,7400,74,CN(c1ncnc2[nH]ccc12)[C@H]1CN(C(=O)c2cccc(C#N)c2)CC12CC2
–,77,1100,14,CC(C)CC(=O)N1C[C@H](N(C)c2ncnc3[nH]ccc23)C2(CC2)C1
54,–,–,–,N#CCC(=O)N1C[C@H]2CCCN(c3ncnc4[nH]ccc34)[C@H]2C1

# The remaining lines, values behind:
SMILES,inhibition [1] [%],IC50 [2] [nM],IC50 [3] [nM],Ratio IC50 (Homo sapiens)
CN(c1ncnc2[nH]ccc12)[C@H]1CN(S(=O)(=O)c2ccc([N+](=O)[O-])cc2)CC12CC2,–,6.3,30,4.8
CN(c1ncnc2[nH]ccc12)[C@H]1CN(S(=O)(=O)N2CCCCC2)CC12CC2,–,15,150,10
CN(c1ncnc2[nH]ccc12)[C@H]1CN(C(=O)Nc2ccccc2)CC12CC2,–,12,420,35
CN(c1ncnc2[nH]ccc12)[C@H]1CN(S(=O)(=O)c2ccccc2F)CC12CC2,–,13,97,7.5
CN(c1ncnc2[nH]ccc12)[C@H]1CN(S(=O)(=O)c2ccc(C#N)cc2)CC12CC2,–,9.8,1100,110
CN(c1ncnc2[nH]ccc12)[C@H]1CN(C(=O)Nc2ccc(Cl)cc2Cl)CC12CC2,–,120,4700,39
COc1ccc(S(=O)(=O)N2C[C@H](N(C)c3ncnc4[nH]ccc34)C3(CC3)C2)cc1,–,9.3,180,19
CN(c1ncnc2[nH]ccc12)[C@H]1CN(S(=O)(=O)c2ccc3ccccc3c2)CC12CC2,–,17,150,8.8
CN(c1ncnc2[nH]ccc12)[C@H]1CN(S(=O)(=O)N2CCOCC2)CC12CC2,–,31,260,8.4
CN(c1ncnc2[nH]ccc12)[C@H]1CN(C(=O)Nc2ccc(F)cc2)CC12CC2,–,23,1000,43
CN(c1ncnc2[nH]ccc12)[C@H]1CN(S(=O)(=O)c2ccc(C(F)(F)F)cc2)CC12CC2,–,16,1400,88
CN(c1ncnc2[nH]ccc12)[C@H]1CN(C(=O)Nc2cc(Cl)ccc2Cl)CC12CC2,–,54,2800,52
CN(c1ncnc2[nH]ccc12)[C@H]1CN(S(=O)(=O)c2cccc(F)c2)CC12CC2,–,2.8,8.4,3
Cc1cccc(S(=O)(=O)N2C[C@H](N(C)c3ncnc4[nH]ccc34)C3(CC3)C2)c1,–,12,66,5.5
CN(c1ncnc2[nH]ccc12)[C@H]1CN(S(=O)(=O)c2ccccc2C#N)CC12CC2,–,50,480,9.6
CCN1C[C@H](N(C)c2ncnc3[nH]ccc23)C2(CC2)C1,–,1400,30000,21
CN(c1ncnc2[nH]ccc12)[C@H]1CN(C(=O)Nc2ccccc2-c2ccccc2)CC12CC2,–,1500,9100,6.1
CN(c1ncnc2[nH]ccc12)[C@H]1CN(Cc2ccccc2)CC12CC2,–,120,98000,820
CN(c1ncnc2[nH]ccc12)[C@H]1CN(S(=O)(=O)c2ccccc2[N+](=O)[O-])CC12CC2,–,26,470,18
CN(c1ncnc2[nH]ccc12)[C@H]1CN(S(=O)(=O)c2cccc([N+](=O)[O-])c2)CC12CC2,–,1.4,5.5,3.9
CCCCN1C[C@H](N(C)c2ncnc3[nH]ccc23)C2(CC2)C1,–,230,15000,65
CN(c1ncnc2[nH]ccc12)[C@H]1CN(C(=O)Nc2ccc(Cl)c(Cl)c2)CC12CC2,–,40,1300,33
Cc1ccc(NC(=O)N2C[C@H](N(C)c3ncnc4[nH]ccc34)C3(CC3)C2)cc1Cl,–,85,1300,15
CN(c1ncnc2[nH]ccc12)[C@H]1CN(S(=O)(=O)c2ccccc2)CC12CC2,–,9,51,5.7
CN(c1ncnc2[nH]ccc12)[C@H]1CN(C(=O)c2cccc(C(F)(F)F)c2)CC12CC2,–,420,11000,26
CN(c1ncnc2[nH]ccc12)[C@H]1CN(C(=O)Nc2cccc(Cl)c2Cl)CC12CC2,–,74,1300,18
CN(c1ncnc2[nH]ccc12)[C@H]1CN(C(=O)c2ccccc2C(F)(F)F)CC12CC2,–,500,9100,18
CN(c1ncnc2[nH]ccc12)[C@H]1CN(S(=O)(=O)c2ccc(F)cc2)CC12CC2,–,9.4,50,5.3
CN(c1ncnc2[nH]ccc12)[C@H]1CN(C(=S)Nc2cc(C(F)(F)F)cc(C(F)(F)F)c2)CC12CC2,–,470,11000,23
